Paper PMC3273977 (International Journal of Nanomedicine, 2012)

Columns and labels:
[1] = Renal accumulation pharmacokinetics after a single intravenous injection; type: in vivo, mice
Summary of the method: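 After one intravenous dose of sunitinib malate, 1.7 μmol/kg (0.9 mg/kg), to male C57Bl/6J mice, kidneys were collected at set times and frozen at −80°C. Kidneys were homogenised in 4% BSA to 0.1 g tissue/mL. Sunitinib was measured by LC-MS/MS against homogenate standards of 10–500 ng/mL, and renal levels are expressed as % of injected dose.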

[2] = tested on: ABCG2; settings: cited from earlier work
[3] = tested on: collagen 1A2, PAI-1, fibronectin, and MCP-1; test: Renal mRNA expression of profibrotic genes; type: in vivo; settings: UUO mice 3 days; three daily ip injections 50 mg/kg sunitinib malate
Summary of the method: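 Male C57Bl/6J mice, 3-day UUO; groups n=6–7; single iv test compound or sunitinib malate, or ip sunitinib malate 50 mg/kg with later doses at 24 and 48 h. TaqMan qRT-PCR on whole kidney and cortex. mRNA normalized to TBP and expressed relative to non-obstructed control mice (set at 1). Mean ± SEM; one-way ANOVA, P < 0.05.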

[4] = Plasma pharmacokinetics after a single intravenous injection; type: in vivo, mice
Summary of the method: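 Male C57Bl/6J mice (n = 15) received one intravenous dose of sunitinib malate, 1.7 μmol/kg (0.9 mg/kg), equimolar to a 20 mg/kg lysozyme conjugate. Blood was taken by cheek puncture at 1 min and at sacrifice time points, then centrifuged. Plasma sunitinib was measured by LC-MS/MS against standards of 10 ng/mL–1 μg/mL. Values are % of dose, assuming plasma volume 0.05 mL/g. Parameters come from two-compartment curve fitting.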

[5] = tested on: α-SMA, collagen IV, and vimentin; test: Immunostaining of fibrotic markers in kidney sections, UUO model; type: in vivo; settings: UUO mice 3 days; daily 50 mg/kg sunitinib malate ip
Summary of the method: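 Male C57Bl/6J mice, 3-day UUO; n=7 per treatment group, n=6 per control. Dosing: single iv test compound (40 mg/kg conjugate) or equimolar iv sunitinib malate (3.4 μmol/kg), or ip sunitinib malate 50 mg/kg with 2nd/3rd doses at 24 and 48 h. Sections 3 μm, peroxide/azide block pH 5.8; 15-min boil citrate pH 6.0 (collagen IV, vimentin) or Tris/EDTA pH 9.0 (α-SMA); primaries 1 h RT (1:400, 1:400, 1:200).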

[6] = tested on: HK-2 cells; test: In vitro cytotoxicity, sulforhodamine B assay; type: cell-based; settings: Homo sapiens, HK-2, 24 h, read-out: IC50 cell viability
[7] = tested on: UUO-induced tubulointerstitial fibrosis; test: Overall antifibrotic effect in UUO-induced tubulointerstitial fibrosis; type: in vivo; settings: UUO mice, daily 50 mg/kg sunitinib malate
Summary of the method: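 Male C57Bl/6J mice weighing 13–25 g had unilateral ureteral obstruction and were killed after 3 days. Sunitinib malate was given as three daily intraperitoneal injections of 50 mg/kg (94 μmol/kg), n = 7. Controls were normal mice and untreated UUO mice, n = 6 each. Kidneys were scored for collagen IV, vimentin and α-SMA immunostaining and p-PDGFR-β (Tyr740) Western blot. Data are mean ± SEM.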

[8] = tested on: tyrosine kinases in HK-2 cells; test: Inhibition of tyrosine kinase phosphorylation after uptake in HK-2 cells; type: cell-based, human; settings: 10 μM, 24 hours incubation of HK-2 cells, lysis, ATP stimulation, Western blot
Summary of the method: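 HK-2 cells were seeded at 1.5 × 10^4 per well, serum-starved overnight, then given 10 μM test compound or 0.1% (v/v) DMSO control for 24 h. Cells were PBS-washed and lysed with protease and phosphatase inhibitors, and protein was measured by BCA. Lysate was mixed with an equal volume of 10 μM ATP in Abl buffer (pH 7.5) and held 60 min at 37°C. 10 μg protein went to SDS-PAGE, anti-phosphotyrosine (PY20) blot and densitometry.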

[9] = tested on: P-glycoprotein (P-gp); settings: cited from earlier work
[10] = target: PDGFR-β (Mus musculus, UniProt P05622); test: Western blot of p-PDGFR-β in renal cortex, UUO model; type: in vivo; settings: UUO mice 3 days; three daily ip injections 50 mg/kg sunitinib malate
Chain of PDGFR-β (P05622 32-1098): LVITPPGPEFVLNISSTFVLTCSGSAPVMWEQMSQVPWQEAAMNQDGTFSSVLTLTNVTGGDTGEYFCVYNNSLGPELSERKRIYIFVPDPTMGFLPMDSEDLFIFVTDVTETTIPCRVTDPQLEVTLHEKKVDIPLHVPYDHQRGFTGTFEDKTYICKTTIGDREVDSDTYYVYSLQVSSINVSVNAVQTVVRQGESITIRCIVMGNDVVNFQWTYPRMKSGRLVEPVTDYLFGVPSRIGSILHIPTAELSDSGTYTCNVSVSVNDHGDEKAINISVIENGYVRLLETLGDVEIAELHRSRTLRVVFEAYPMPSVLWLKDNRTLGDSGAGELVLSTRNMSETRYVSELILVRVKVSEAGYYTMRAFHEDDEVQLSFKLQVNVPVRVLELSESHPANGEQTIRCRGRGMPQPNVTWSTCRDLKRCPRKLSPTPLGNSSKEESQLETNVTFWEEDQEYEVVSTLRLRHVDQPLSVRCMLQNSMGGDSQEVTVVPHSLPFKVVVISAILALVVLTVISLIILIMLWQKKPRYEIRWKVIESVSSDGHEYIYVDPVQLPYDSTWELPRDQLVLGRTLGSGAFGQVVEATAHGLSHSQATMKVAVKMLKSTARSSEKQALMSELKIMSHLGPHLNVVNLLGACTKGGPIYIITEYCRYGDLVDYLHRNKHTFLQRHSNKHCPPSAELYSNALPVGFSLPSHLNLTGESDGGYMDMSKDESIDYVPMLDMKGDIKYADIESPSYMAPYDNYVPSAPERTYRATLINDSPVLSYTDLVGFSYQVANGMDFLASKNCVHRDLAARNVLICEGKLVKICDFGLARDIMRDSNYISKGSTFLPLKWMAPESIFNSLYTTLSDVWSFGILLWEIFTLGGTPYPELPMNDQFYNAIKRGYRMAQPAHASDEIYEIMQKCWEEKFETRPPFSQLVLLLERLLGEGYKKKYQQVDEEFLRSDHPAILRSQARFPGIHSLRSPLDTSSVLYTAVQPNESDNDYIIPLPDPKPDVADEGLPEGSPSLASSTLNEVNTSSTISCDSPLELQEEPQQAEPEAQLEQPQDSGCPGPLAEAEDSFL
Summary of the method: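 Male C57Bl/6J mice sacrificed after 3 days UUO; ip sunitinib malate 50 mg/kg, with 2nd/3rd doses at 24 and 48 h. Cortex homogenized in RIPA with protease/phosphatase inhibitors and EDTA. Blots blocked 1 h at room temperature in 5% milk/TBS-T. Probed overnight at 4°C with rabbit anti-p-PDGFR-β (Tyr740, 1:200) or β-actin (1:1000) in TBS-T/5% BSA.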

[11] = mice, single iv, equimolar 1.7 μmol/kg, kidneys
[12] = mice, single iv, equimolar 1.7 μmol/kg, kidneys, listed as sunitinib

In the case of `CCN(CC)CCNC(=O)c1c(C)[nH]c(/C=C2\C(=O)Nc3ccc(F)cc32)c1C` [Sunitinib, sunitinib], the half-life ([1]; C57BI/6 J, mouse, kidneys, iv, 0.9 mg/kg) is reported as 66 min, the “time to almost complete elimination from the kidneys” value ([1]; mice, after administration) is reported as no more than 12 h and the “time to maximum renal levels” value ([1]; mice, single iv, equimolar 1.7 μmol/kg) is reported as no more than 30 min. For the same molecule, the “AUC0–∞” value [1, 11] was 9.4% dose*hours, the “Cmax (% of the dose)” value [1, 11] was 4.9% and the “AUC0–∞” value [1, 12] was 9.4 % dose*hours. The “Cmax (% of the dose)” value [1, 12] was 4.9%, the “substrate of efflux transporter ABCG2” value [2] was “substrate” and the “renal mRNA expression of collagen 1A2, PAI-1, fibronectin, MCP-1” value [3] was “significantly lower renal mRNA levels of collagen 1A2 and fibronectin”. For the same molecule, the half-life ([4]; C57Bl/6J, mouse, plasma, iv, 0.9 mg/kg) was 25 min, the “Peripheral distribution volume (V2)” value ([4]; mice, single iv, equimolar 1.7 μmol/kg, plasma) was 87 mL and the “initial distribution volume (V1) relative to 17864-ULS-lysozyme” value ([4]; mice, single iv, equimolar dose) was “over 15 fold”. For the same molecule, the “renal deposition of α-SMA, collagen IV, and vimentin” value [5] was “decreased the deposition of vimentin in the kidneys, although these differences were not significant”, the IC50 [6] was 12 µM and the antifibrotic effect ([7]; listed as sunitinib) was “reduction of some of the studied markers”. The antifibrotic effect ([7]; listed as sunitinib malate) was “antifibrotic responses”, the “inhibitory effect on phosphorylation of tyrosine kinases” value [8] was “strongly inhibited multiple kinases” and the “substrate of efflux transporter P-gp” value [9] was “substrate”. The “p-PDGFR-β levels in the renal cortex” value [10] was “decreased p-PDGFR-β levels in the renal cortex”.
